In ChEMBL document CHEMBL5356993, “Novel pyrazolo[3,4-d]pyrimidine derivatives: design, synthesis, anticancer evaluation, VEGFR-2 inhibition, and antiangiogenic activity” (RSC Med Chem, 2023):

Experiments:
Format in all cases: functional
Conditions in all cases: read-out: GI
NCI-H522 = assay: Antiproliferative activity against human NCI-H522 cells assessed as cell growth inhibition at 10 uM incubated for 48 hrs by SRB assay relative to control
Procedure, shortened: (§1)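 Cells plated in 96-well plates at […] cells/well and preincubated 24 h at 37 °C, 5% CO2. Time-zero plates were TCA-fixed. Compound was diluted in medium with 50 µg/mL gentamicin and cells exposed for 48 h. Adherent cells fixed with 10% final TCA; suspension cells with 16% final TCA. Plates stained with 0.4% SRB in 1% acetic acid, dye solubilized in 10 mM Trizma, absorbance read at 515 nm. Percent growth calculated against time-zero and control.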

COLO 205 = assay: Antiproliferative activity against human COLO 205 cells assessed as cell growth inhibition at 10 uM incubated for 48 hrs by SRB assay relative to control
HCC 2998 = assay: Antiproliferative activity against human HCC 2998 cells assessed as cell growth inhibition at 10 uM incubated for 48 hrs by SRB assay relative to control
HCT-116 = assay: Antiproliferative activity against human HCT-116 cells assessed as cell growth inhibition at 10 uM incubated for 48 hrs by SRB assay relative to control
HCT-15 = assay: Antiproliferative activity against human HCT-15 cells assessed as cell growth inhibition at 10 uM incubated for 48 hrs by SRB assay relative to control
HT-29 = assay: Antiproliferative activity against human HT-29 cells assessed as cell growth inhibition at 10 uM incubated for 48 hrs by SRB assay relative to control; procedure, shortened: as §1
SF-268 = assay: Antiproliferative activity against human SF-268 cells assessed as cell growth inhibition at 10 uM incubated for 48 hrs by SRB assay relative to control
SF-295 = assay: Antiproliferative activity against human SF-295 cells assessed as cell growth inhibition at 10 uM incubated for 48 hrs by SRB assay relative to control; procedure, shortened: as §1
SNB-19 = assay: Antiproliferative activity against human SNB-19 cells assessed as cell growth inhibition at 10 uM incubated for 48 hrs by SRB assay relative to control
Procedure, shortened: (§2)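 Cells pre-incubated 24 h at 37°C, 5% CO2, then exposed to compound (DMSO stock diluted in medium with 50 µg/mL gentamicin) for 48 h. Adherent cells fixed with cold TCA (final 10%, 60 min, 4°C); suspension cells fixed with 16% TCA final. Stained with 0.4% SRB in 1% acetic acid for 10 min, dye solubilized in 10 mM Trizma base, absorbance read at 515 nm. Growth calculated against time-zero and untreated control plates.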

SNB-75 = assay: Antiproliferative activity against human SNB-75 cells assessed as cell growth inhibition at 10 uM incubated for 48 hrs by SRB assay relative to control; procedure, shortened: as §2
LOX IMVI = assay: Antiproliferative activity against human LOX IMVI cells assessed as cell growth inhibition at 10 uM incubated for 48 hrs by SRB assay relative to control
Malme-3M = assay: Antiproliferative activity against human Malme-3M cells assessed as cell growth inhibition at 10 uM incubated for 48 hrs by SRB assay relative to control
M14 = assay: Antiproliferative activity against human M14 cells assessed as cell growth inhibition at 10 uM incubated for 48 hrs by SRB assay relative to control; procedure, shortened: as §1
SK-MEL-28 = assay: Antiproliferative activity against human SK-MEL-28 cells assessed as cell growth inhibition at 10 uM incubated for 48 hrs by SRB assay relative to control; procedure, shortened: as §1
UACC-62 = assay: Antiproliferative activity against human UACC-62 cells assessed as cell growth inhibition at 10 uM incubated for 48 hrs by SRB assay relative to control; procedure, shortened: as §2
IGROV-1 = assay: Antiproliferative activity against human IGROV-1 cells assessed as cell growth inhibition at 10 uM incubated for 48 hrs by SRB assay relative to control
OVCAR-3 = assay: Antiproliferative activity against human OVCAR-3 cells assessed as cell growth inhibition at 10 uM incubated for 48 hrs by SRB assay relative to control; procedure, shortened: as §1
OVCAR-4 = assay: Antiproliferative activity against human OVCAR-4 cells assessed as cell growth inhibition at 10 uM incubated for 48 hrs by SRB assay relative to control
786-0 = assay: Antiproliferative activity against human 786-0 cells assessed as cell growth inhibition at 10 uM incubated for 48 hrs by SRB assay relative to control
A498 = assay: Antiproliferative activity against human A498 cells assessed as cell growth inhibition at 10 uM incubated for 48 hrs by SRB assay relative to control; procedure, shortened: as §1
ACHN = assay: Antiproliferative activity against human ACHN cells assessed as cell growth inhibition at 10 uM incubated for 48 hrs by SRB assay relative to control
CAKI-1 = assay: Antiproliferative activity against human CAKI-1 cells assessed as cell growth inhibition at 10 uM incubated for 48 hrs by SRB assay relative to control
SN12C = assay: Antiproliferative activity against human SN12C cells assessed as cell growth inhibition at 10 uM incubated for 48 hrs by SRB assay relative to control
PC-3 = assay: Antiproliferative activity against human PC-3 cells assessed as cell growth inhibition at 10 uM incubated for 48 hrs by SRB assay relative to control
DU-145 = assay: Antiproliferative activity against human DU-145 cells assessed as cell growth inhibition at 10 uM incubated for 48 hrs by SRB assay relative to control
MCF7 = assay: Antiproliferative activity against human MCF7 cells assessed as cell growth inhibition at 10 uM incubated for 48 hrs by SRB assay relative to control
Hs-578T = assay: Antiproliferative activity against human Hs-578T cells assessed as cell growth inhibition at 10 uM incubated for 48 hrs by SRB assay relative to control; procedure, shortened: as §1
MDA-MB-468 = assay: Antiproliferative activity against human MDA-MB-468 cells assessed as cell growth inhibition at 10 uM incubated for 48 hrs by SRB assay relative to control
HOP-62 = assay: Antiproliferative activity against human HOP-62 cells assessed as cell growth inhibition at 10 uM incubated for 48 hrs by SRB assay relative to control
MOLT-4 = assay: Antiproliferative activity against human MOLT-4 cells assessed as cell growth inhibition at 10 uM incubated for 48 hrs by SRB assay relative to control
HL-60(TB) = assay: Antiproliferative activity against human HL-60(TB) cells assessed as cell growth inhibition at 10 uM incubated for 48 hrs by SRB assay relative to control
Procedure, shortened: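 Cells were plated at […] cells/well and preincubated 24 h at 37°C, 5% CO2, with time-zero plates TCA-fixed. Compound was diluted from DMSO stock in medium with 50 µg/mL gentamicin, then exposed for 48 h. Settled suspension cells were fixed with 80% TCA (final 16%), stained with 0.4% SRB and solubilized in 10 mM Trizma, A515. Growth was taken relative to Tz and control.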

CCRF-CEM = assay: Antiproliferative activity against human CCRF-CEM cells assessed as cell growth inhibition at 10 uM incubated for 48 hrs by SRB assay relative to control; procedure, shortened: as §1

Cc1nc2c(cnn2-c2ccccc2)c(=O)n1-c1ccc(NC(=O)c2ccco2)cc1
inhibition of growth at 10 µM (NCI-H522): < 15% | inhibition of growth at 10 µM (COLO 205): < 15% | inhibition of growth at 10 µM (HCC 2998): < 15% | inhibition of growth at 10 µM (HCT-116): < 15% | inhibition of growth at 10 µM (HCT-15): < 15% | inhibition of growth at 10 µM (HT-29): < 15% | inhibition of growth at 10 µM (SF-268): < 15% | inhibition of growth at 10 µM (SF-295): 15.3% | inhibition of growth at 10 µM (SNB-19): < 15% | inhibition of growth at 10 µM (SNB-75): < 15% | inhibition of growth at 10 µM (LOX IMVI): < 15% | inhibition of growth at 10 µM (Malme-3M): 16.6% | inhibition of growth at 10 µM (M14): < 15% | inhibition of growth at 10 µM (SK-MEL-28): < 15% | inhibition of growth at 10 µM (UACC-62): 16.6% | inhibition of growth at 10 µM (IGROV-1): < 15% | inhibition of growth at 10 µM (OVCAR-3): < 15% | inhibition of growth at 10 µM (OVCAR-4): 21.2% | inhibition of growth at 10 µM (786-0): < 15% | inhibition of growth at 10 µM (A498): < 15% | inhibition of growth at 10 µM (ACHN): < 15% | inhibition of growth at 10 µM (CAKI-1): < 15% | inhibition of growth at 10 µM (SN12C): < 15% | inhibition of growth at 10 µM (PC-3): < 15% | inhibition of growth at 10 µM (DU-145): < 15% | inhibition of growth at 10 µM (MCF7): 23.4% | inhibition of growth at 10 µM (Hs-578T): < 15% | inhibition of growth at 10 µM (MDA-MB-468): 37.3% | inhibition of growth at 10 µM (HOP-62): < 15% | inhibition of growth at 10 µM (MOLT-4): < 15% | inhibition of growth at 10 µM (HL-60(TB)): 19.8% | inhibition of growth at 10 µM (CCRF-CEM): 23.6%

Cc1nc2c(cnn2-c2ccccc2)c(=O)n1-c1ccc(NC(=O)c2ccc(F)cc2)cc1
inhibition of growth at 10 µM (NCI-H522): 36.1% | inhibition of growth at 10 µM (COLO 205): 37.7% | inhibition of growth at 10 µM (HCC 2998): 20.1% | inhibition of growth at 10 µM (HCT-116): 51.7% | inhibition of growth at 10 µM (HCT-15): 33.9% | inhibition of growth at 10 µM (HT-29): 36.5% | inhibition of growth at 10 µM (SF-268): < 15% | inhibition of growth at 10 µM (SF-295): 60.4% | inhibition of growth at 10 µM (SNB-19): 19.6% | inhibition of growth at 10 µM (SNB-75): 35.5% | inhibition of growth at 10 µM (LOX IMVI): 38.2% | inhibition of growth at 10 µM (Malme-3M): 31.6% | inhibition of growth at 10 µM (M14): 37.1% | inhibition of growth at 10 µM (SK-MEL-28): 16.2% | inhibition of growth at 10 µM (UACC-62): 36.9% | inhibition of growth at 10 µM (IGROV-1): 26.5% | inhibition of growth at 10 µM (OVCAR-3): < 15% | inhibition of growth at 10 µM (OVCAR-4): 59.9% | inhibition of growth at 10 µM (786-0): 17.5% | inhibition of growth at 10 µM (A498): < 15% | inhibition of growth at 10 µM (ACHN): 39% | inhibition of growth at 10 µM (CAKI-1): 34.3% | inhibition of growth at 10 µM (SN12C): 25.6% | inhibition of growth at 10 µM (PC-3): 46.9% | inhibition of growth at 10 µM (DU-145): 19.3% | inhibition of growth at 10 µM (MCF7): 64.2% | inhibition of growth at 10 µM (Hs-578T): 21.3% | inhibition of growth at 10 µM (MDA-MB-468): 85.5% | inhibition of growth at 10 µM (HOP-62): 35.4% | inhibition of growth at 10 µM (MOLT-4): 94.6% | inhibition of growth at 10 µM (HL-60(TB)): 57.5% | inhibition of growth at 10 µM (CCRF-CEM): 65.2%

Cc1nc2c(cnn2-c2ccccc2)c(=O)n1-c1ccc(NC(=O)c2ccccc2)cc1
inhibition of growth at 10 µM (NCI-H522): 20.7% | inhibition of growth at 10 µM (COLO 205): 20.2% | inhibition of growth at 10 µM (HCC 2998): < 15% | inhibition of growth at 10 µM (HCT-116): 41.9% | inhibition of growth at 10 µM (HCT-15): 20.2% | inhibition of growth at 10 µM (HT-29): 25.2% | inhibition of growth at 10 µM (SF-268): 21.5% | inhibition of growth at 10 µM (SF-295): 46.5% | inhibition of growth at 10 µM (SNB-19): 23.6% | inhibition of growth at 10 µM (SNB-75): 43.2% | inhibition of growth at 10 µM (LOX IMVI): 26.8% | inhibition of growth at 10 µM (Malme-3M): 29.8% | inhibition of growth at 10 µM (M14): 23.6% | inhibition of growth at 10 µM (SK-MEL-28): < 15% | inhibition of growth at 10 µM (UACC-62): 36.8% | inhibition of growth at 10 µM (IGROV-1): < 15% | inhibition of growth at 10 µM (OVCAR-3): 16.8% | inhibition of growth at 10 µM (OVCAR-4): 53.2% | inhibition of growth at 10 µM (786-0): 20.4% | inhibition of growth at 10 µM (A498): < 15% | inhibition of growth at 10 µM (ACHN): 36.7% | inhibition of growth at 10 µM (CAKI-1): 33.4% | inhibition of growth at 10 µM (SN12C): 24.3% | inhibition of growth at 10 µM (PC-3): 29.5% | inhibition of growth at 10 µM (DU-145): 18.6% | inhibition of growth at 10 µM (MCF7): 47.1% | inhibition of growth at 10 µM (Hs-578T): 28.9% | inhibition of growth at 10 µM (MDA-MB-468): 71% | inhibition of growth at 10 µM (HOP-62): 37.9% | inhibition of growth at 10 µM (MOLT-4): 68.1% | inhibition of growth at 10 µM (HL-60(TB)): 18.5% | inhibition of growth at 10 µM (CCRF-CEM): 49.5%
